Screening results deposited in PubChem BioAssay by several laboratories.
p-CIP stab down – compounds decreasing mouse p/CIP protein stability. hit rate 0.01% among 290,000. Q05BA5. decrease of EGFP signal, % at 10 µM. F442A p/CIP-EGFP cells, EGFP fluorescence, 16 h. AID 1984;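 active = EGFP signal decrease of at least 30% at 10 µM or well 3 SD below plate mean, unless failing retest; inactive = the rest, including hits failing retest or dose response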
Cardio protect – myocardial damage modulation in H9c2 cells | H9c2 cardiomyocytes, H2O2 injury protection, ATPLite, 2 h | protection from H2O2 cell death, % at 20 µM | hit rate 0.63% among 360,000 | AID 588492;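 active = compounds giving at least 50% protection of heart cells from peroxide-induced death in the single-dose screen, raw or plate-pattern-corrected value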;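 also: 0% = DMSO wells with peroxide and 100% = DMSO wells without peroxide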
JMJD2C inh – human JMJD2C demethylase inhibition; inhibition, % at 2.35 µM; GST-JMJD2C(1-420) H3K9me3 demethylation, DELFIA europium; hit rate 0.069% among 330,000; Q9H3R0;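 active = more than half of a compound's replicate wells show inhibition beyond 50%, single wells judged on their own value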;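 also: signal counts dimethyl H3K9 product captured on neutravidin plate; 0% = median of DMSO wells and 100% = 0.3 times that DMSO median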
Target sequence (Q9H3R0 1-420 limits assumed): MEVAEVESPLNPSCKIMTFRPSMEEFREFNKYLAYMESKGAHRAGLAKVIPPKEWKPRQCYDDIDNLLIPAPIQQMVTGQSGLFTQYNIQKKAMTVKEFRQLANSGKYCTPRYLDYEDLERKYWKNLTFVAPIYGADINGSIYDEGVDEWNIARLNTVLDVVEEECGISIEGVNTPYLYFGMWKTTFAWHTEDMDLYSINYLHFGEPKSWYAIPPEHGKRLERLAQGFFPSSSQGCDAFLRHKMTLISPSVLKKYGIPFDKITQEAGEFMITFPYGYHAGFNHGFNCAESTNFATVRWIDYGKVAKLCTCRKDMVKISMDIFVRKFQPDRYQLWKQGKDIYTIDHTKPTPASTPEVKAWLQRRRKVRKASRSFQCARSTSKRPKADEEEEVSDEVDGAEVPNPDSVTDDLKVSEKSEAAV
PP5 primary – inhibitors of human protein phosphatase 5 (PP5); purified PP5c, OMFP substrate fluorescence; P53041; hit rate 0.18% among 320,000; inhibition, % at 6.7 µM;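 active = inhibition above the campaign's mean inhibition across all tested compounds plus 3 SD, cut at about 9.5% in these data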;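 also: 0% = DMSO only and 100% = 100 µM cantharidin control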
T cruzi repl – T. cruzi replication inhibition | T. cruzi beta-gal in NIH3T3, luminescence, 90 h | inhibition, % (concentration not given with the values) | hit rate 1.4% among 300,000 | AID 1885;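 active = mean inhibition across valid replicates above about 55%, limit read from the data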;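 also: signal also drops with host cell toxicity which is not excluded here; 0% = plate median of DMSO wells and 100% = zero luminescence signal; higher percent means less beta-gal luminescence so fewer parasites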
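System – NIH/3T3 host cells with β-galactosidase reporter T. cruzi · Doses – single 50 nL compound addition per well in DMSO · Reagent – 5000 T. cruzi trypomastigotes/well · Medium – Low-serum DMEM with 2% FBS · Timing – ≥90 h infection period, 3 h prior cell attachment · Evaluation – parasite load inhibition, % · Technique – GalScreen luminescence, 60 min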
CTSL1 counter – counter-screen for PFM18AAP inhibitors: inhibitors of F. hepatica cathepsin L1 | inhibition, % at 5.96 µM | hit rate 0.49% among 300,000 | recombinant F. hepatica cathepsin L1, Z-Leu-Arg-MCA fluorescence | AID 1906;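 active = inhibition above the mean of all tested compounds plus 3 SD, set per screening campaign, cut at about 17% in these data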;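 also: 0% = plate median of test compound wells and 100% = 1 µM Z-Phe-Ala-diazomethylketone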
* = called active by the depositor; nt = no result shown. An excerpt weighted towards active compounds, which were near 2.4% of everything screened.

SMILES	p-CIP stab down	Cardio protect	JMJD2C inh	PP5 primary	T cruzi repl	CTSL1 counter
CCCSc1nnc(Sc2nnnn2-c2ccccc2)s1	1	2	-1	0	55*	3
O=C1N/C(=C\c2ccc(O)cc2)C(=O)c2ccccc21	10	-10	-10	2	-7	108*
O=C(Nc1ccccc1)c1ccc(N2CCN(c3ccccn3)CC2)c(S(=O)(=O)N2CCOCC2)c1	1	2	1	0	20	-2
CNC1(C(N)=O)CCNCC1	39*	0	-3	3	-5	-10
O=C(COC(=O)CC1CCCC1)Nc1ccc(Cl)cn1	nt	5	3	1	nt	nt
Cc1cccc(N(C(=O)C(F)(F)F)C(C(=O)NC2CCCCC2)c2cccs2)c1 (stereo not drawn)	-2	-2	-2	2	59*	0
COc1ccc(NC(=O)c2ccc(NC(=O)CSc3nc(N)cc(=O)[nH]3)cc2)cc1	nt	-4	12	3	nt	nt
COc1cc(NC(=O)c2cc3ccccc3cc2OC)ccc1NC(=O)c1cccs1	9	63*	154	4	34	0
COc1ccc(S(=O)(=O)N2CCCCC2)cc1NC(=O)c1ccc([N+](=O)[O-])o1	-5	-24	-13	0	55*	3
Cc1ccc(C(C)C)c(OCC(=O)NC2CCN(C)CC2)c1	8	9	-9	1	64*	0
O=C(N/N=C/c1cc(Br)cc(Br)c1O)c1cccc(S(=O)(=O)N2CCOCC2)c1	-1	50*	4	2	38	0
Cn1cnnc1SCc1ccc(-c2ccc(Br)cc2)o1	-21	-21	1	4	5	60*
COc1cccc(CN2CC(C(=O)NCCN3CCOC3=O)CCC2=O)c1 (stereo not drawn)	-3	-4	-1	-1	-10	2
C#CCOCCOCCOCCNc1nc(N2CCN(C(=O)[C@H]([C@@H](C)CC)n3cc([C@@H](N)CC(C)C)nn3)CC2)nc(N2CCN(C(=O)[C@H](CCCCN)n3cc([C@@H](N)C(C)CC)nn3)CC2)n1 (stereo partly drawn)	-5	3	-27	4	-8	31*
CN(C)Cc1ccc(-c2nc3cccc4c3n2CCNC4=O)cc1	nt	53*	-4	2	47	0
CCc1nnc(NC(=O)CSc2nnc(CNc3ccc(OC)cc3)n2C)s1	3	68*	-11	0	2	0
CCOC(=O)N1CCN(C(=O)C(=O)c2cn(CC(=O)N3CCCCCC3)c3ccccc23)CC1	-18	5	-1	2	43	0
CCN(CC)S(=O)(=O)c1cccc(C(=O)N/N=C/c2ccc(O)c(O)c2O)c1	-7	42	15	3	nt	-3
CCCCOc1ccc(C2NC(=O)NC(C)=C2C(C)=O)cc1OCC (stereo not drawn)	1	-2	-1	2	17	3
CCOC(=O)N/N=C(/C)c1ccc([N+](=O)[O-])o1	-7	1	7	0	57*	2
CC(=O)N(C)c1ccc(NC(=O)C(Sc2ccccc2)c2ccccc2)cc1 (stereo not drawn)	-7	7	30	3	2	-3
Cc1nc(N2CCN(Cc3ccccc3)CC2)nc2c1C(=O)CC(C)C2 (stereo not drawn)	-10	0	10	-1	71*	-1
O=C(COC(=O)c1ccc(Br)cc1)NC(=O)NCc1ccccc1	nt	-7	1	1	nt	nt
CCCN(CCC)C1=CC(=[N+]2CCCC2)CC(C)(C)C1	-10	-24	-3	-1	60*	3
COc1ccccc1CN1CCN(Cc2nc(-c3ccccc3)no2)CC1	-4	8	-2	-1	53	0
SMILES	p-CIP stab down	Cardio protect	JMJD2C inh	PP5 primary	T cruzi repl	CTSL1 counter
O=S(=O)(c1ccc(NC(=S)NCCC(c2ccccc2)c2ccccc2)cc1)N1CCOCC1	1	-19	5	7	61*	1
CCCS(=O)(=O)NC(=O)C1(C)CCN(C(=O)c2ccc(F)c(Cl)c2)C1 (stereo not drawn)	nt	-3	nt	nt	nt	nt
O=C(O)c1cc(-c2cccnc2)nc2ccc(Br)cc12	-2	0	7	1	nt	-4
CCN1CCN(c2nc(-c3ccccc3)nc3ccccc23)CC1	-3	13	0	1	-2	2
Oc1[nH]c2ccccc2c1N=Nc1ccccn1	nt	-2	nt	nt	nt	nt
O=C(O)C1C2CCC(O2)C1C(=O)Nc1ccccc1Br (stereo not drawn)	-7	3	-3	68*	-7	-2
COc1ccc(CN2CCCCC2C)cc1C (stereo not drawn)	-17	-5	26	1	18	1
Cc1[nH]c2ccccc2c1/C=N/NC(=O)c1cc(-c2ccccc2)n[nH]1	7	55*	-5	4	nt	8
COc1cccc(-c2cc3nc(-c4ccccc4)cc(N4CCN(C(=O)c5ccoc5)CC4)n3n2)c1	nt	33	nt	nt	nt	nt
Cc1cc(NC(=O)CCCn2cnc([N+](=O)[O-])n2)no1	2	5	12	-3	58*	-2
CC(C)(C)NS(=O)(=O)c1ccc(NC(=O)C(Sc2ccccc2)c2ccccc2)cc1 (stereo not drawn)	-14	-13	-7	6	56*	3
CC1CNC(=S)N(c2ccccc2)C1=O (stereo not drawn)	nt	-1	nt	nt	nt	nt
FC(F)(F)c1ccc(N2CCN(c3ncnc4c3nnn4Cc3ccccc3Cl)CC2)cc1	-2	-26	-5	-1	51	-1
C=CC[C@H](CC(=O)OC(C)(C)C)C(=O)OC[C@H]1CCCN1C(=O)[C@@H](CC=C)CC(=O)N(CCO)Cc1ccccc1	nt	-8	nt	nt	nt	nt
CN1C(=O)[C@H]2[C@@H](c3ccc(C(F)(F)F)cc3)N[C@]3(CCCN(Cc4cccn4C)C3=O)[C@H]2C1=O	nt	-8	nt	nt	nt	nt
O=C(CN1CCN(Cc2ccccc2)CC1)Nc1ccc([N+](=O)[O-])cc1C(=O)Nc1ccccc1F	-3	51*	4	2	45	2
OC1(c2ccccc2)CNCCc2ccccc21 (stereo not drawn)	-3	4	-5	5	-11	-2
CCOc1c(C)cc(S(=O)(=O)NCc2ccccn2)c(C)c1C	26	-3	3	0	-14	-3
Cc1sc2ncnc(N3CCC(C(=O)N(C)CC(=O)Nc4ccc(Cl)c(C(F)(F)F)c4)CC3)c2c1C	nt	-15	-3	1	58*	2
Cc1cc(C)c2c3c(sc2n1)C(c1cccc(F)c1)C(C#N)=C(N)O3 (stereo not drawn)	-6	-5	4	4	72*	-2
COc1ccccc1N1CCN(C(=O)c2sc3ncnc(N4CCN(c5ccccn5)CC4)c3c2C)CC1	3	22	-52	2	12	-3
COc1cc2c(cc1OC)-c1cc(Nc3ccccc3)nc(=O)n1CC2	-1	4	0	1	4	4
Cc1ccc([N+](=O)[O-])cc1S(=O)(=O)Nc1ccc(C(=O)N2CCN(C(=O)c3ccco3)CC2)cc1	nt	1	12	1	nt	nt
N#CC1=C(N)OC2=C(C(=O)CC(c3ccccc3)C2)C1c1ccoc1 (stereo not drawn)	9	-1	-11	2	2	-2
